# Measured values: ChEMBL document CHEMBL4513216, “Probing the Open Global Health Chemical Diversity Library for Multistage-Active Starting Points for Next-Generation Antimalarials” (ACS Infect Dis, 2020)
# Assay: Toxicity liver stage against HepG2, at 10uM
# Assay type: cell-based
# Parameters: test concentration 10 uM, cell line HepG2-A16-CD81EGFP
# Conditions: human, HepG2-A16-CD81EGFP cells; read-out: INHIBITION
# Summary of the method: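 Uninfected HepG2-A16-CD81EGFP cells, 3 × 10^3 per well, 1536-well, plated on prespotted compound at 10 μM final, parasite-free screening media added to match infected plates; puromycin 10 μM positive, DMSO 0.5% negative; run in parallel with 48 h PbLuc assay at 37 °C, 5% CO2; viability by CellTiter-Glo luminescence, normalized to controls.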
row,SMILES,cytotoxicity at 10 µM
1,Nc1nc(Nc2ccccc2)cc(N2CCNCC2)n1,1.23%
2,CCN1CC[C@@]2(C(=O)N3CCOCC3)CCN(C(=O)NC)CC[C@@H]12,-12.7%
3,COc1ncc(CN2CCCC2c2[nH]ncc2C(=O)N(C)C)cn1 (centres undefined),-0.116%
4,O=C(OCC1CCCN(C(=O)c2ccccc2)C1)c1cscn1 (centres undefined),-9.92%
5,COCCN(Cc1ccccn1)C(=O)CC1OCCc2ccccc21 (centres undefined),-42.5%
6,Cc1ccc(CC(=O)N2CCCN(Cc3nccn3C)CC2)cn1,-22.3%
7,O=c1ccn([C@H]2CCN(Cc3ncc[nH]3)CC[C@@H]2O)c(=O)[nH]1,13%
8,Cc1cnn(C2CN(C(C)c3nc(-c4ccccc4)no3)C2)c1 (centres undefined),-2.21%
9,COCCN1C(=O)C[C@H]2[C@H]1CCN2C(=O)c1ccc[nH]1,5.89%
10,O=c1[nH]c2nc(N3CCOCC3)ncc2c(=O)n1-c1cccc(F)c1,9.32%
11,Cc1nc2sccn2c1CN(CCCN(C)C)Cc1ccccn1,3.38%
12,NC(=O)C1CCN(C(=O)CCCc2ccc(Cl)c(Cl)c2)CC1,5.34%
13,CCN1C(=O)[C@]2(CC[C@@H]3CN(C(=O)NCC(C)C)C[C@@H]32)N=C1C,9.16%
14,Cc1cnn(CC2CCCN2C(=O)c2ccc3c(c2)nnn3C)c1 (centres undefined),18.4%
15,Cc1cnn(CC2CN(CC(=O)Nc3ccncc3)CCO2)c1 (centres undefined),-3.75%
16,CC(=O)N1CC2(CCN(C(=O)c3ccoc3)C2)C1,6.47%
17,CCOC(=O)c1cn(CC(O)c2ccccc2OC)nn1 (centres undefined),-4.06%
18,Cc1cccc(C2(CNC(=O)c3ccnc(N(C)C)c3)CCOCC2)c1,2.85%
19,CCc1nc(CN2CCCN(c3nn4cc(C)nc4s3)CC2)no1,-14.7%
20,CN(C)C(=O)CN1CCCCC1c1nc(N)ncc1-c1ccc(Cl)cc1 (centres undefined),-14.9%
21,Cc1nn(C)c2nc(NCCCN3CCCC(C(N)=O)C3)sc12 (centres undefined),-9.8%
22,CC(C)c1cnc(CN2CCCC(c3ccn[nH]3)C2)o1 (centres undefined),-4.01%

row,SMILES,cytotoxicity at 10 µM
1,CS(=O)(=O)N1CCC(C(=O)NCCNc2ncccn2)CC1,-8.11%
2,O=C(c1ccnc(CC2COc3ccccc3C2)c1)N1CCCC1 (centres undefined),1.7%
3,COCC1(CNC(=O)Nc2cc(F)ccc2OC)CCCC1,5.17%
4,CCc1c(O)nc(SC(C)CC)n(-c2ccccc2)c1=O (centres undefined),4.22%
5,N#Cc1cccc(CN2C[C@H](NC(=O)C3CC3)[C@H]3OCCC[C@H]32)c1,-0.155%
6,CC(C)NC(=O)Nc1ccc(CS(C)(=O)=O)cc1,1.69%
7,Cc1nnc([C@@]23CCO[C@@H]2CCN(Cc2ccc4c(c2)OCO4)C3)o1,-102%
8,CC(C)CCc1noc(CN2CCCC(CNS(N)(=O)=O)C2)n1 (centres undefined),2.48%
9,COc1ccc2cc(C3CN(C(=O)CN4CCCC4)CCO3)ccc2c1 (centres undefined),-6.88%
10,CCOC(=O)[C@H]1[C@@H](O)C(=O)N(C)C12CCN(C(=O)CC1CCCC1)CC2,-1%
11,Cc1cnc(N2CC[C@@H]3CN(Cc4ccncc4)CCO[C@@H]3C2)nc1,3.23%
12,CCn1c(=O)n(CCC(=O)N(C)Cc2ccc(C)o2)c2ccccc21,-2.42%
13,CC1=C[C@@H](CC#N)[C@H](C(C)C)C[C@H]1CC(=O)N1CCN(CCO)CC1,4.62%
14,CC(C)CCN1CC2(CCN(C(=O)C3(C)CC3)CC2)OC1=O,1.84%
15,CCn1cc(C2CCN(Cc3ccnc(N(C)C)c3)CC2)cn1,11%
16,O=C(Cc1ccccc1)N1CCC2(CC(=O)N(c3cccc(F)c3)C2)C1 (centres undefined),-0.557%
17,CC(Oc1ccccc1C(F)(F)F)C(=O)NCCCC(N)=O (centres undefined),-1.73%
18,COCC1CCN(c2ccnc3ccsc23)C1 (centres undefined),6.24%
19,Cc1cnccc1-c1cnn(CCNC(=O)c2cccnc2)c1C1CC1,4.34%
20,CCc1ccccc1NC(=O)C1CN(C(C)=O)C1,8.49%
21,Cc1nccn1C1CCCN(C(=O)COC2CCCC2)C1 (centres undefined),-10.5%
22,CN(CCc1cccc2ccccc12)Cc1nc(N)nc(N(C)C)n1,4.19%

row,SMILES,cytotoxicity at 10 µM
1,CCCS(=O)(=O)NCC1CCOc2ccccc2C1 (centres undefined),-6.92%
2,COc1ccc(OC)c(C(=O)N2C[C@@H]3CC[C@H]2CN(C)C3)c1,4.61%
3,CS(=O)(=O)N1CCCCCC1c1cc(-c2ccc(F)cc2)no1 (centres undefined),2.97%
4,COc1ccc(CNC(=O)C(NC(=O)Cc2ccccc2)C(C)C)cn1 (centres undefined),-0.943%
5,Cc1cc(C)nc(Nc2cncc(C3CCCN(S(C)(=O)=O)C3)n2)n1 (centres undefined),-16.1%
6,COCC(=O)NC(C)Cc1ccc(Br)cc1 (centres undefined),-1.01%
7,Cc1n[nH]c(C)c1NC(=O)Nc1cccnc1N1CCCC1,-14%
8,Cc1cc(NC(=O)CN2CCOC(Cn3nc(C)cc3C)C2)n(C)n1 (centres undefined),-7.91%
9,CCN(C)Cc1cnc(S(=O)(=O)CC)n1CCOC,4.38%
10,CN1CC(=O)N(c2cccc(F)c2)CC12CCN(CC1CCOCC1)C2 (centres undefined),0.887%
11,COC(C)C(=O)Nc1cc(C(=O)N2CCSCC2)ccc1C (centres undefined),6.83%
12,COc1ccccc1C(O)CNc1c(C#N)c(=O)n(C)c(=O)n1C (centres undefined),-2.9%
13,Cc1ccc(C(=O)NC2CCN(C(C)C)C2)c(=O)[nH]1 (centres undefined),5.26%
14,O=C(c1ccccc1)N1CCO[C@@H]2CN(c3cnccn3)C[C@@H]2C1,0.442%
15,Cn1cc(CN2CCc3ncn(C)c3C2COCc2ccccc2)cn1 (centres undefined),9.19%
16,CCC1CCc2c(c3ccccc3[nH]c2=O)O1 (centres undefined),-1.1%
17,CCC(CC)(CNC(=O)OC(C)(C)C)NC(=O)c1cnccn1,-8.56%
18,Cc1cc(C)cc(N2CCN(C(=O)C3CN(C)C(=O)N3)CC2=O)c1 (centres undefined),-5.13%
19,COCCS(=O)(=O)NC(C)c1cccc(C)c1C (centres undefined),6.13%
20,COc1cc(C)ccc1OCCC(=O)N1CCC(N2CC=CC2)C1 (centres undefined),6.99%
21,c1cc2n(n1)CC(CNCc1ccc(OC3CCCCC3)nc1)CN2 (centres undefined),-8.49%
22,CN1CCNC(=O)C12CCN(Cc1ccco1)CC2,-81.3%

row,SMILES,cytotoxicity at 10 µM
1,CCCc1nc(CN2CCOC(Cn3cncn3)C2)no1 (centres undefined),-7.03%
2,CC(C)c1csc(C2CCCN(C(=O)c3ccc(=O)n(C)n3)C2)n1 (centres undefined),9.24%
3,Cc1ccc(N2CCCC(NCc3ccncc3)C2)nn1 (centres undefined),2.55%
4,CCn1cnnc1C1CCN(C(=O)c2cccc(-n3cccc3)c2)CC1,4.56%
5,CN(C)S(=O)(=O)c1ccc(CSCC(=O)NC(C)(C)C)o1,-1.82%
6,Cc1ccc(C)c(OC2CCN(C(=O)c3ccc(O)nc3)CC2)c1,3.23%
7,Cc1noc(CN2CC=C(c3c[nH]c4ncccc34)CC2)n1,44.7%
8,Cn1cc(NC(=O)Cn2cc(-c3ccccc3)ncc2=O)cn1,-3.43%
9,CN(C)c1nccc(C2CCN(C(=O)CO)CC2)n1,-23.6%
10,CC(NC(=O)c1ccoc1)C(=O)N(C)Cc1ccc(O)cc1 (centres undefined),-3.59%
11,Cc1cc(CN2CCN(C(=O)NCc3c(C)noc3C)CC2)on1,0.386%
12,CCC1(CC)CC(=O)N(CC(O)c2ccc(Cl)cc2)C1=O (centres undefined),4.06%
13,Cc1ccc(-c2cnc3n2CCN(C)C32CCN(CC3CC3)CC2)cc1,11%
14,CCOc1ccc(C(=O)NCc2ccnc(N3CCCC3)c2)cn1,6.62%
15,Cc1ccc(CN2CC[C@H](O)[C@@H](n3ccc(=O)[nH]c3=O)CC2)cc1,-22.8%
16,Cc1cc(C)cc(N2CCN(C(=O)CCN3C[C@H]4CC[C@@H]3C4)CC2=O)c1,-4.76%
17,Cc1noc(C)c1CNC(C)c1ccc(S(=O)(=O)N(C)C)cc1 (centres undefined),2.47%
18,Cc1cccc2sc(NC(=O)CN3CCCC(O)(CO)C3)nc12 (centres undefined),16.9%
19,COc1c(CNC(c2ccccc2)c2nccn2C)c(C)nn1C (centres undefined),-3.16%
20,Cc1ncc(C(=O)N2CCOC(C(=O)N3CCCCC3)C2)c(C)n1 (centres undefined),1.14%
21,O=c1c2c[nH]c(N3CCOCC3)nc-2cn1Cc1cccc(F)c1,-2.72%
22,Nc1cncc(C(=O)N2Cc3ccccc3OC3(CCOCC3)C2)c1,11.9%

row,SMILES,cytotoxicity at 10 µM
1,O=C(CCNS(=O)(=O)c1ccc2c(c1)CCCC2)NCc1ccoc1,5.86%
2,Clc1ccc(CN2CCN(Cn3nccc3-c3cccnc3)CC2)s1,8.64%
3,CC1N(CC2CC2)C(=O)COC12CCN(C(=O)c1ccncc1)CC2 (centres undefined),-13.7%
4,CCc1nnc(SC2CCCN(c3cccc(F)c3)C2=O)n1C (centres undefined),7.17%
5,CCS(=O)(=O)N1CCC(NC(=O)c2ccccc2O)CC1,-7.27%
6,CC1(C)OC(=O)N(CCCOc2ccc(F)cc2)C1=O,0.17%
7,CO[C@@H]1CCN(c2nnc(C)s2)C[C@@H]1Cc1ccccc1,10.5%
8,N#Cc1ccc(F)c(CN2CCCC2Cn2cnc3ccccc32)c1 (centres undefined),0.224%
9,CN1CCN(C(=O)[C@@H]2CN(C)C[C@]23COc2ccc(F)cc2C3=O)CC1,3.06%
10,Cn1nccc1C(=O)Nc1cc(C(F)(F)F)c[nH]c1=O,-6.54%
11,Cn1cc(C[C@H]2[C@@H](O)CCN2C(=O)c2ccc[nH]2)cn1,-71.2%
12,COc1cc(C)cc(-c2nc3c([nH]2)CCNC3)c1OC,4.46%
13,COc1c(C2CCCN2C(=O)c2cccc(C(N)=O)c2)c(C)nn1C (centres undefined),0.192%
14,O=C(Nc1cccnc1)C1Cc2nc(-c3ccsc3)sc2N1CC1CC1 (centres undefined),14.5%
15,CNS(=O)(=O)CCNC(=O)[C@@]12CNC[C@@H]1CN(C1CCCC1)C2,1.3%
16,CS(=O)(=O)NCC1CCCN(C(=O)c2ccc(Cl)o2)C1 (centres undefined),-10.2%
17,COCCNC(=O)NCc1ccc(-n2ccc(C(F)(F)F)n2)cc1,-7.29%
18,COCCCN1C(=O)CC[C@H]2CN(c3ccnc4ccccc34)CC[C@H]21,-3.63%
19,c1cncc(CNc2ncnc3c2CCN(Cc2ccsc2)CC3)c1,7.91%
20,O=C1CC[C@@H](C(=O)N2CCC(Cn3cc(C4CCCCC4)nn3)CC2)N1,8.02%
21,CCN(CC)CC1CCN(C(=O)CCn2cccn2)CC1,-13.3%
